Columns and labels:
MES-SA = assay: Concentration required for the 50% inhibition of human uterine cancer (MESSA) cell line growth; format: functional, cell-based
MCF7 = assay: Concentration required for the 50% inhibition of human breast cancer (MCF-7) cell line growth; format: functional, cell-based
MKN-45 = assay: Concentration required for the 50% inhibition of human stomach cancer (MKN45) cell line growth; format: functional, cell-based
NUGC-3 = assay: Concentration required for the 50% inhibition of human stomach cancer (NUGC3) cell line growth; format: functional, cell-based
A549 = assay: Concentration required for the 50% inhibition of human lung caner (A549) cell line growth; format: functional, cell-based
Tubulin beta-1 chain = Tubulin beta-1 chain (Homo sapiens, UniProt Q9H4B7); assay: Inhibition of tubulin polymerization
Chain of Tubulin beta-1 chain (Q9H4B7 whole entry): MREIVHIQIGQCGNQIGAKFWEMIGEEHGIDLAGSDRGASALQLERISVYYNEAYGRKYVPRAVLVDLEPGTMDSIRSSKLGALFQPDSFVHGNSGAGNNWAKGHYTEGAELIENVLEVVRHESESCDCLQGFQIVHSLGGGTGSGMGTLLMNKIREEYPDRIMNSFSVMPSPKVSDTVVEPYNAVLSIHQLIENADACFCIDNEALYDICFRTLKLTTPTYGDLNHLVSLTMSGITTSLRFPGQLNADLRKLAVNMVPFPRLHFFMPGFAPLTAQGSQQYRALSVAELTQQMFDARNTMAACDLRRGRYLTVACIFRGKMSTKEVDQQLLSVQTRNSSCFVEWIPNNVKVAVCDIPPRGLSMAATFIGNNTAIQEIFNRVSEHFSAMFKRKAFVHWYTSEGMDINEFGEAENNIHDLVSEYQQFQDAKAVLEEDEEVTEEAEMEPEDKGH
Outline: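 MAP-rich tubulin at 2 mg/mL in 100 mM PIPES (pH 6.9), 2 mM MgCl2, 1 mM GTP, 2% (v/v) DMSO with compound. Turbidity read at 350 nm, 37 °C, every 30 s for 30 min. Area under curve scaled between untreated control (100%) and 10 μM colchicine (0%). IC50 by nonlinear regression, at least three experiments.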

IC50 (MCF7) | IC50 (MKN-45) | IC50 (A549) | SMILES | IC50 (MES-SA) | IC50 (NUGC-3) | IC50 (Tubulin beta-1 chain)
9060 nM | 487 nM | 6500 nM | COc1cc(C(=O)c2c[nH]c3cccc(OC)c23)cc(OC)c1OC | 9390 nM | 3360 nM | 
 |  |  | COc1ccc2c(c1)cc(C)n2C(=O)c1cc(OC)c(OC)c(OC)c1 |  |  | 3310 nM
 |  |  | COc1ccc2c(C(=O)c3cc(OC)c(OC)c(OC)c3)c(C)[nH]c2c1 |  |  | 900 nM
> 10000 nM | > 10000 nM | > 10000 nM | COc1ccc2c(ccn2C(=O)c2ccc3c(c2)OCO3)c1 | > 10000 nM | > 10000 nM | 
7 nM | 4 nM | 23 nM | COc1ccc2c(C(=O)c3cc(OC)c(OC)c(OC)c3)c[nH]c2c1 | 4 nM | 1 nM | 2180 nM
 |  |  | COc1ccc2c(ccn2C(=O)c2cc(OC)c(OC)c(OC)c2)c1 |  |  | 3760 nM
 |  |  | COc1cc(OC)cc(C(=O)c2c[nH]c3cc(OC)ccc23)c1 |  |  | 2690 nM

SMILES | IC50 (MCF7) | IC50 (MKN-45) | IC50 (A549) | IC50 (MES-SA) | IC50 (NUGC-3) | IC50 (Tubulin beta-1 chain)
COc1ccc(/C=C\c2cc(OC)c(OC)c(OC)c2)cc1O [COMBRETASTATIN A4] | 8 nM | 82 nM | 117 nM | 13 nM | > 10000 nM | 
COc1ccc2[nH]cc(C(=O)c3cc(OC)c(OC)c(OC)c3)c2c1 | 639 nM | 326 nM | 614 nM | 884 nM | 360 nM | 

— ChEMBL document CHEMBL1138678, “Concise synthesis and structure-activity relationships of combretastatin A-4 analogues, 1-aroylindoles and 3-aroylindoles, as novel classes of potent antitubulin agents” (J Med Chem, 2004)
